Active and inactive are the calls of the source. The calls are words filed in the database; no cut-off is given here.
How the values were obtained:
[1] = test system: Radical scavenging activity; assay: Antioxidant activity assessed as DPPH free radical scavenging activity after 30 mins; assay type: functional
Procedure, shortened: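 Test samples taken up as 10 mM DMSO stocks, dissolved in 2-propanol. 50 μL of sample, or 2-propanol vehicle as negative control, mixed with 150 μL DPPH in 2-propanol (40 uM). Shaken, stood 30 min, absorbance read at 520 nm. Percent inhibition computed against control wells. Triplicates. IC50 taken as the concentration scavenging 50% of DPPH radicals. Ascorbic acid as positive control.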

Staphylococcus aureus = assay: Antibacterial activity against methicillin-resistant Staphylococcus aureus up to 30 uM after 24 hrs; assay type: functional, organism-based
Klebsiella pneumoniae = assay: Antibacterial activity against Klebsiella pneumoniae up to 30 uM after 24 hrs; assay type: functional, organism-based
Aspergillus fumigatus = assay: Antifungal activity against Aspergillus fumigatus up to 30 uM after 48 hrs; assay type: functional, organism-based
[2] = test system: Radical scavenging activity; assay: Antioxidant activity assessed as DPPH free radical scavenging activity up to 30 uM after 30 mins; assay type: functional
Procedure, shortened: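 Samples from 10 mM DMSO stocks were diluted in 2-propanol and mixed with DPPH in 2-propanol (40 uM solution as added). Controls were ascorbic acid (positive) and 2-propanol vehicle (negative). Plates were shaken and left for 30 min, then absorbance was read at 520 nm. Percent inhibition was calculated against control wells, in triplicate. IC50 is the concentration scavenging 50% of DPPH radicals.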

With `O=C1O[C@H]([C@@H](O)CO)C(O)=C1O` [ASCORBIC ACID] the IC50 [1] was 5.6 µM.
In the case of `COc1cc(C)c(Oc2cc(C)cc(OC)c2O)c(O)c1`, the IC50 [1] is reported as 7.9 µM, the Activity (Staphylococcus aureus) is reported as “inactive” and the Activity (Klebsiella pneumoniae) is reported as “inactive”. The Activity (Aspergillus fumigatus) was “inactive”.
With `COc1cc(C2=CC(=O)[C@@](C)(c3ccc(O)c(OC)c3)C2=O)ccc1O` the Activity [2] was “inactive”, the Activity (Staphylococcus aureus) was “inactive” and the Activity (Klebsiella pneumoniae) was “inactive”. For the same compound, the Activity (Aspergillus fumigatus) was “inactive”.
With `COc1cc(C)c(Oc2cc(C)cc(O)c2)c(O)c1` the Activity [2] was “inactive”, the Activity (Staphylococcus aureus) was “inactive” and the Activity (Klebsiella pneumoniae) was “inactive”. The Activity (Aspergillus fumigatus) was “inactive”.
`COc1cc(C)c(Oc2cc(C)cc(O)c2O)c(O)c1` was tested, and the IC50 [1] was 11.6 µM, the Activity (Staphylococcus aureus) was “inactive” and the Activity (Klebsiella pneumoniae) was “inactive”. For the same compound, the Activity (Aspergillus fumigatus) was “inactive”.
